Measurements published in ChEMBL document CHEMBL4038284, “Synthesis of novel quinoline-based 4,5-dihydro-1H-pyrazoles as potential anticancer, antifungal, antibacterial and antiprotozoal agents” (Eur J Med Chem, 2017).
Converted amounts (≈) assume the structure as drawn. The source made the active and inactive calls. The rule behind the calls is not given here.

Key:
[1] = test system: NCI/ADR-RES; assay: Growth inhibition of human NCI/ADR-RES cells at 10 uM incubated for 48 hrs by sulforhodamine B assay; assay type: functional, cell-based
Procedure, shortened: (§1)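 NCI 60-line panel, single 10 μM dose. Cells were grown in RPMI-1640 with 5% FBS and 2 mM L-glutamine and pre-incubated 24 h before compound addition (DMSO stock). Exposure was 48 h at 37 °C, 5% CO2. Cells were fixed with cold TCA (10% final), stained with 0.4% SRB, bound dye dissolved in 10 mM Tris base, A515 read. Growth was taken relative to time-zero and untreated control plates.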

[2] = test system: HCT-15; assay: Growth inhibition of human HCT15 cells at 10 uM incubated for 48 hrs by sulforhodamine B assay; assay type: functional, cell-based
Procedure, shortened: (§2)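 NCI 60-cell-line screen at a single 10 µM dose. Cells in RPMI-1640 with 5% FBS and 2 mM L-glutamine, pre-incubated 24 h, then treated for 48 h at 37 °C. TCA fixation, sulforhodamine B staining, absorbance at 515 nm. Percentage growth calculated against time-zero and untreated controls.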

[3] = test system: Staphylococcus aureus; assay: Antibacterial activity against methicillin-sensitive Staphylococcus aureus ATCC 25923 after 24 hrs by resazurin dye based microdilution assay; assay type: functional; conditions: ATCC 25923, 24 h
Procedure, shortened: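 MIC taken as the lowest concentration giving visible inhibition and/or by resazurin (1 mg/mL). Gentamicin was the control. Run in duplicate, repeated at least three times.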

[4] = test system: Candida albicans; assay: Growth inhibition of Candida albicans ATCC 10231 at 62.5 ug/ml incubated for 48 hrs under dark condition by broth microdilution method relative to control; assay type: functional; conditions: ATCC 10231, 48 h, read-out: GI
Procedure, shortened: (§3)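 CLSI M27-A3 broth microdilution in RPMI-1640, DMSO ≤1%. Inoculum 1-5 × 10^3 CFU/mL. Incubated 48 h at 30 °C, dark. % inhibition = 100 − (OD405 test − sterility control)/(OD405 growth control − sterility control), with growth and sterility control wells. Triplicate.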

[5] = test system: OVCAR-3; assay: Growth inhibition of human OVCAR3 cells at 10 uM incubated for 48 hrs by sulforhodamine B assay; assay type: functional, cell-based; procedure, shortened: as §1
[6] = test system: Candida albicans; assay: Growth inhibition of Candida albicans ATCC 10231 at 125 ug/ml incubated for 48 hrs under dark condition by broth microdilution method relative to control; assay type: functional; conditions: ATCC 10231, 48 h, read-out: GI; procedure, shortened: as §3
[7] = test system: OVCAR-5; assay: Growth inhibition of human OVCAR5 cells at 10 uM incubated for 48 hrs by sulforhodamine B assay; assay type: functional, cell-based; procedure, shortened: as §1
[8] = test system: HT-29; assay: Growth inhibition of human HT-29 cells at 10 uM incubated for 48 hrs by sulforhodamine B assay; assay type: functional, cell-based; procedure, shortened: as §1
[9] = test system: Candida albicans; assay: Growth inhibition of Candida albicans ATCC 10231 at 250 ug/ml incubated for 48 hrs under dark condition by broth microdilution method relative to control; assay type: functional; conditions: ATCC 10231, 48 h, read-out: GI; procedure, shortened: as §3
[10] = test system: NCI-H23; assay: Growth inhibition of human NCI-H23 cells at 10 uM incubated for 48 hrs by sulforhodamine B assay; assay type: functional, cell-based; procedure, shortened: as §1
[11] = test system: Candida albicans; assay: Growth inhibition of Candida albicans ATCC 10231 at 3.4 ug/ml incubated for 48 hrs under dark condition by broth microdilution method relative to control; assay type: functional; conditions: ATCC 10231, 48 h, read-out: GI
[12] = test system: SN12C; assay: Growth inhibition of human SN12C cells at 10 uM incubated for 48 hrs by sulforhodamine B assay; assay type: functional, cell-based
Procedure, shortened: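 NCI-60 single-dose screen at 10 µM for 48 h. Cells were grown in RPMI-1640 with 5% FBS and 2 mM L-glutamine and preincubated 24 h before compound. Time-zero plates were TCA-fixed at compound addition. After exposure, cells were TCA-fixed, stained with SRB and read at 515 nm. Percentage growth was calculated against time-zero and untreated-control absorbances.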

[13] = test system: NCI-H460; assay: Growth inhibition of human NCI-H460 cells at 10 uM incubated for 48 hrs by sulforhodamine B assay; assay type: functional, cell-based; procedure, shortened: as §1
[14] = test system: MCF7; assay: Growth inhibition of human MCF7 cells at 10 uM incubated for 48 hrs by sulforhodamine B assay; assay type: functional, cell-based; procedure, shortened: as §1
[15] = test system: Candida albicans; assay: Growth inhibition of Candida albicans ATCC 10231 at 15.62 ug/ml incubated for 48 hrs under dark condition by broth microdilution method relative to control; assay type: functional; conditions: ATCC 10231, 48 h, read-out: GI; procedure, shortened: as §3
[16] = test system: HCC 2998; assay: Growth inhibition of human HCC2998 cells at 10 uM incubated for 48 hrs by sulforhodamine B assay; assay type: functional, cell-based; procedure, shortened: as §2
[17] = test system: MOLT-4; assay: Growth inhibition of human MOLT4 cells at 10 uM incubated for 48 hrs by sulforhodamine B assay; assay type: functional, cell-based; procedure, shortened: as §1
[18] = test system: Cryptococcus neoformans; assay: Growth inhibition of Cryptococcus neoformans ATCC 32264 at 15.62 ug/ml incubated for 48 hrs under dark condition by broth microdilution method relative to control; assay type: functional; conditions: ATCC 32264, 48 h, read-out: GI; procedure, shortened: as §3
[19] = test system: CCRF-CEM; assay: Growth inhibition of human CCRF-CEM cells at 10 uM incubated for 48 hrs by sulforhodamine B assay; assay type: functional, cell-based; procedure, shortened: as §2
[20] = test system: K562; assay: Growth inhibition of human K562 cells at 10 uM incubated for 48 hrs by sulforhodamine B assay; assay type: functional, cell-based; procedure, shortened: as §1
[21] = test system: SF-295; assay: Growth inhibition of human SF295 cells at 10 uM incubated for 48 hrs by sulforhodamine B assay; assay type: functional, cell-based; procedure, shortened: as §1
[22] = test system: Trypanosoma cruzi; assay: Antitrypanosomal activity against Trypanosoma cruzi Tulahuen intracellular amastigote harboring LacZ infected in human U937 cells after 72 hrs by CPRG/Nonidet reagent based spectrophotometric method; assay type: functional, cell-based; conditions: U-937, 72 h
Procedure, shortened: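 U-937 cells at 2.5 × 10^5 cells/mL in RPMI-1640 with 10% serum and 0.1 µg/mL PMA were infected with β-galactosidase-transfected Tulahuen epimastigotes at 5 parasites per cell. Infected cells were exposed to 50, 12.5, 3.125 and 0.78 µg/mL for 72 h. CPRG (100 uM) and 0.1% Nonidet P-40 were added for 3 h, read at 570 nm. EC50 by Probit. Triplicate, at least two experiments; benznidazole as reference.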

[23] = test system: RPMI-8226; assay: Growth inhibition of human RPMI8226 cells at 10 uM incubated for 48 hrs by sulforhodamine B assay; assay type: functional, cell-based; procedure, shortened: as §1
[24] = test system: EKVX; assay: Growth inhibition of human EKVX cells at 10 uM incubated for 48 hrs by sulforhodamine B assay; assay type: functional, cell-based; procedure, shortened: as §2
[25] = test system: Leishmania panamensis; assay: Antileshmanial activity against EpiR/GFP fused Leishmania panamensis MHOM/CO/87/UA140 intracellular amastigotes infected in human […] cells after 72 hrs by flow cytometric method; assay type: functional, cell-based; conditions: MHOM/CO/87/UA140, 72 h
Procedure, shortened: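 PMA-treated U-937 cells (3 × 10^5 cells/mL) infected with stationary-phase GFP L. panamensis promastigotes (15:1), 3 h at 34 °C, then washed. After 24 h, compounds added at 50, 12.5, 3.125 and 0.78 µg/mL for 72 h at 37 °C. EC50 by Probit; triplicate, two experiments.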

[26] = test system: IGROV-1; assay: Growth inhibition of human IGROV1 cells at 10 uM incubated for 48 hrs by sulforhodamine B assay; assay type: functional, cell-based; procedure, shortened: as §1
[27] = test system: HOP-92; assay: Growth inhibition of human HOP92 cells at 10 uM incubated for 48 hrs by sulforhodamine B assay; assay type: functional, cell-based; procedure, shortened: as §1
[28] = test system: HCT-116; assay: Growth inhibition of human HCT116 cells at 10 uM incubated for 48 hrs by sulforhodamine B assay; assay type: functional, cell-based; procedure, shortened: as §2
[29] = test system: ACHN; assay: Growth inhibition of human ACHN cells at 10 uM incubated for 48 hrs by sulforhodamine B assay; assay type: functional, cell-based; procedure, shortened: as §2

Row | SMILES | growth inhibition (GI) [1] | growth inhibition (GI) [2] | MIC [3] | inhibition of growth at 62.5 µg/mL [4] | growth inhibition (GI) [5] | inhibition of growth at 125 µg/mL [6] | growth inhibition (GI) [7] | growth inhibition (GI) [8] | inhibition of growth at 250 µg/mL [9] | growth inhibition (GI) [10] | inhibition of growth at 3.4 µg/mL [11] | growth inhibition (GI) [12] | growth inhibition (GI) [13] | growth inhibition (GI) [14] | inhibition of growth at 15.62 µg/mL [15] | growth inhibition (GI) [16] | growth inhibition (GI) [17] | inhibition of growth at 15.62 µg/mL [18] | growth inhibition (GI) [19] | growth inhibition (GI) [20] | further results
1 | Clc1ccc(C2=NN(c3ccccc3)C(c3cccc(Nc4ccnc5cc(Cl)ccc45)c3)C2)cc1 (stereo unspecified) | inactive | inactive | > 1000 µg/mL | 7.77% | inactive | 8.35% | inactive | inactive | 19.8% | inactive | 0% | inactive | inactive | inactive | 4.29% | inactive | inactive | 0% | inactive | inactive | growth inhibition (GI) [21]: inactive; EC50 [22]: 16.2 µg/mL (≈ 31.8 µM); growth inhibition (GI) [23]: inactive; growth inhibition (GI) [24]: inactive; EC50 [25]: 11.7 µg/mL (≈ 22.9 µM); growth inhibition (GI) [26]: inactive; growth inhibition (GI) [27]: inactive; growth inhibition (GI) [28]: inactive; growth inhibition (GI) [29]: inactive
2 | COc1ccc(C(=O)/C=C/c2cccc(Nc3ccnc4cc(Cl)ccc34)c2)cc1 | Active | Active | > 1000 µg/mL | 41.1% | Active | 46.8% | Active | Active | 59.6% | Active | 5.88% | Active | Active | Active | 26.8% | Active | Active | 5.01% | Active | Active | growth inhibition (GI) [21]: Active; EC50 [22]: 3.29 µg/mL (≈ 7.93 µM); growth inhibition (GI) [23]: Active; growth inhibition (GI) [24]: Active; EC50 [25]: 2.65 µg/mL (≈ 6.39 µM); growth inhibition (GI) [26]: Active; growth inhibition (GI) [27]: Active; growth inhibition (GI) [28]: Active; growth inhibition (GI) [29]: Active
3 | COc1cc(C2=NN(c3ccc(Cl)cc3)C(c3cccc(Nc4ccnc5cc(Cl)ccc45)c3)C2)cc(OC)c1OC (stereo unspecified) | inactive | inactive | > 1000 µg/mL | 12.2% | inactive | 16.7% | inactive | inactive | 26.5% | inactive | 2.27% | inactive | inactive | inactive | 8.02% | inactive | inactive | 12.2% | inactive | inactive | growth inhibition (GI) [21]: inactive; EC50 [22]: 22.6 µg/mL (≈ 37.7 µM); growth inhibition (GI) [23]: inactive; growth inhibition (GI) [24]: inactive; EC50 [25]: 21.3 µg/mL (≈ 35.5 µM); growth inhibition (GI) [26]: inactive; growth inhibition (GI) [27]: inactive; growth inhibition (GI) [28]: inactive; growth inhibition (GI) [29]: inactive
4 | COc1ccc(C2=NN(c3ccccc3)C(c3cccc(Nc4ccnc5cc(Cl)ccc45)c3)C2)cc1 (stereo unspecified) | inactive | inactive | > 1000 µg/mL | 17.3% | inactive | 19.8% | inactive | inactive | 25.6% | inactive | 0.38% | inactive | inactive | inactive | 8.21% | inactive | inactive | 6.02% | inactive | inactive | growth inhibition (GI) [21]: inactive; EC50 [22]: 86.8 µg/mL (≈ 172 µM); growth inhibition (GI) [23]: inactive; growth inhibition (GI) [24]: inactive; EC50 [25]: 6.93 µg/mL (≈ 13.7 µM); growth inhibition (GI) [26]: inactive; growth inhibition (GI) [27]: inactive; growth inhibition (GI) [28]: inactive; growth inhibition (GI) [29]: inactive
